Data reported in ChEMBL document CHEMBL5653631, “A Potent and Selective ULK1 Inhibitor Suppresses Autophagy and Sensitizes Cancer Cells to Nutrient Stress” (iScience, 2018).
One block for each compound: values may come before it.

Columns and labels:
[1] = molecular target: MAP kinase-activated protein kinase 3 (Homo sapiens) (UniProt Q16644); assay: Inhibition of human recombinant MAPKAPK3 at 500 nM related to control ULK1
[2] = molecular target: Receptor-type tyrosine-protein kinase FLT3 (Homo sapiens) (UniProt P36888); assay: Inhibition of human recombinant FLT3 at 500 nM related to control ULK1
Receptor-type tyrosine-protein kinase FLT3 (Homo sapiens), sequence (P36888 whole entry): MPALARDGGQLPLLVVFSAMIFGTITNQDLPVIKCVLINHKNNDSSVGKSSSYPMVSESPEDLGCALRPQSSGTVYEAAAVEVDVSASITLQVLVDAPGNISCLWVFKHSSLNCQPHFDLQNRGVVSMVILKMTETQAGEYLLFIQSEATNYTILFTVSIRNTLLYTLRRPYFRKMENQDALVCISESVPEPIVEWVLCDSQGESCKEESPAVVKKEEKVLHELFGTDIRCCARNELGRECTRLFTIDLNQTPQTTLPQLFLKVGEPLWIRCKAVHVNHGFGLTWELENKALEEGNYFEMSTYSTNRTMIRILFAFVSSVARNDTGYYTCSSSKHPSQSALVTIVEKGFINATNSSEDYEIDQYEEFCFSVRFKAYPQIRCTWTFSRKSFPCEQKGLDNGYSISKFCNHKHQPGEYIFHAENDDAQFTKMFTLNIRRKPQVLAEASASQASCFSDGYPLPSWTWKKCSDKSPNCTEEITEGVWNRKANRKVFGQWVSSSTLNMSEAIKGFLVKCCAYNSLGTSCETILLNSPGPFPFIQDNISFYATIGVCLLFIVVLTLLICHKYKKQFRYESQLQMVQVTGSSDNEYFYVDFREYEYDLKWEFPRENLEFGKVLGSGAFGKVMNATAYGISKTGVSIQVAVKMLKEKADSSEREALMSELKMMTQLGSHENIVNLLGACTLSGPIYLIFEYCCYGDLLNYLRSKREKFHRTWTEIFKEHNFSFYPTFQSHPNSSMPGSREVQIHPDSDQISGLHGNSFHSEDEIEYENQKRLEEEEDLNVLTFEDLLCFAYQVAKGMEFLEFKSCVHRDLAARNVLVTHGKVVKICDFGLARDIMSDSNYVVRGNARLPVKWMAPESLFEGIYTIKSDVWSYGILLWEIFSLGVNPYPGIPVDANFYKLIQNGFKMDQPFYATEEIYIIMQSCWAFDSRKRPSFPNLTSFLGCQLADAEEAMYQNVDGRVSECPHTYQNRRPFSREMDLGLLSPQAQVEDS

[3] = molecular target: T1, Inhibitor of nuclear factor kappa-B kinase subunit epsilon (Homo sapiens) (UniProt Q14164); assay: Inhibition of human recombinant IKKe at 15 nM related to control ULK1
T1 sequence (whole entry): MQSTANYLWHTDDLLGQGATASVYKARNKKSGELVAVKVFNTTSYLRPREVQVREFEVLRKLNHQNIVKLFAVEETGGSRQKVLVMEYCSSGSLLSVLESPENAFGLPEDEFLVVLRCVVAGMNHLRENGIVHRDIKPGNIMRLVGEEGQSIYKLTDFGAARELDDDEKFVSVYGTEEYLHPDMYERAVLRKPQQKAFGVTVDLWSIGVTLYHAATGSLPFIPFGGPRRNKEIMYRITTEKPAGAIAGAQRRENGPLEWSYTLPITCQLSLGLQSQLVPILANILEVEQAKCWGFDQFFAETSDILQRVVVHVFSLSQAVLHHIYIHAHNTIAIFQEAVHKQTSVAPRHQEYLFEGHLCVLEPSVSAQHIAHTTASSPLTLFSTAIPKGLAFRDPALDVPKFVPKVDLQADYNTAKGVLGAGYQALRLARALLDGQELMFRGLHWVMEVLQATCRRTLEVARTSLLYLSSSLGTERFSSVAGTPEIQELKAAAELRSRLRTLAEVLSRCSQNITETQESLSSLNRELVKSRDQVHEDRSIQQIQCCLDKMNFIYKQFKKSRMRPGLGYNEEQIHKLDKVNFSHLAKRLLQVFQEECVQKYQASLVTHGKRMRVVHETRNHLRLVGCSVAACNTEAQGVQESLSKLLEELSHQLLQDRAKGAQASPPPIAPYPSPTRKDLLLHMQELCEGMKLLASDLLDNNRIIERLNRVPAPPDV

[4] = molecular target: Cyclin-dependent kinase 9 (Homo sapiens) (UniProt P50750); assay: Inhibition of human recombinant CDK9 at 15 nM in presence of ATP by radiometric assay relative to control
Cyclin-dependent kinase 9 (Homo sapiens), sequence (P50750 whole entry): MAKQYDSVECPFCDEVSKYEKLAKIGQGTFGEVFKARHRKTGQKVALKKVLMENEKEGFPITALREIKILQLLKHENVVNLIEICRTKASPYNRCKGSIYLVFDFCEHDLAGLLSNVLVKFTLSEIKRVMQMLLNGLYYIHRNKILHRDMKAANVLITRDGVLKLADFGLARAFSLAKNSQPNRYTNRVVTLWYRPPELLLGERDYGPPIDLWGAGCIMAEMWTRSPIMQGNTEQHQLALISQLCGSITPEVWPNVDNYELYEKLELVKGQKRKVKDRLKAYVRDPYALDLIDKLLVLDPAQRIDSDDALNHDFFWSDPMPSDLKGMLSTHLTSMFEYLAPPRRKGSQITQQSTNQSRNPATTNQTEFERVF

[5] = molecular target: Cyclin-dependent kinase 4 (Homo sapiens) (UniProt P11802); assay: Inhibition of human recombinant CDK4 at 15 nM related to control ULK1
Cyclin-dependent kinase 4 (Homo sapiens), sequence (P11802 whole entry): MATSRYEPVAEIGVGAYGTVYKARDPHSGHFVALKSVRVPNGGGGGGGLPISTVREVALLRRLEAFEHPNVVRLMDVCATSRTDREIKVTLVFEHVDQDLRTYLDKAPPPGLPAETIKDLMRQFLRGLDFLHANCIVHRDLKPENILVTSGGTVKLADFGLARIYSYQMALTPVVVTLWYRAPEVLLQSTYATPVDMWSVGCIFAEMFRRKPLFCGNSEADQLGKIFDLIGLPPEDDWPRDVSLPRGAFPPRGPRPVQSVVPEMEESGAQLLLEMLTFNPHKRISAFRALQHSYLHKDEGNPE

[6] = molecular target: Serine/threonine-protein kinase SBK1 (Homo sapiens) (UniProt Q52WX2); assay: Inhibition of human recombinant SBK1 at 15 nM related to control ULK1
Serine/threonine-protein kinase SBK1 (Homo sapiens), sequence (Q52WX2 whole entry): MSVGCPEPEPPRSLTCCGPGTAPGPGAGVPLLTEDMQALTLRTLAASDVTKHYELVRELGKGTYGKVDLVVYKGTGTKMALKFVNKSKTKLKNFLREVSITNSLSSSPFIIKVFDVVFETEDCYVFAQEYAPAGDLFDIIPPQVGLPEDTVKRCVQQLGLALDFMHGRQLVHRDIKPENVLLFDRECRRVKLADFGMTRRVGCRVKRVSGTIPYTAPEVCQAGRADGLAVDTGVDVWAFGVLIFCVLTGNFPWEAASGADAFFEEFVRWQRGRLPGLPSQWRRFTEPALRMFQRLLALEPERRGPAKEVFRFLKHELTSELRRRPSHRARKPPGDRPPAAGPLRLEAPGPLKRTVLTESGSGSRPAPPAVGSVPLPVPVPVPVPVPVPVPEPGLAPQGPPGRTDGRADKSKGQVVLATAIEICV

[7] = molecular target: T2, Aurora kinase A (Homo sapiens) (UniProt O14965); assay: Inhibition of human recombinant AurA at 15 nM in presence of ATP by radiometric assay relative to control
T2 sequence (whole entry): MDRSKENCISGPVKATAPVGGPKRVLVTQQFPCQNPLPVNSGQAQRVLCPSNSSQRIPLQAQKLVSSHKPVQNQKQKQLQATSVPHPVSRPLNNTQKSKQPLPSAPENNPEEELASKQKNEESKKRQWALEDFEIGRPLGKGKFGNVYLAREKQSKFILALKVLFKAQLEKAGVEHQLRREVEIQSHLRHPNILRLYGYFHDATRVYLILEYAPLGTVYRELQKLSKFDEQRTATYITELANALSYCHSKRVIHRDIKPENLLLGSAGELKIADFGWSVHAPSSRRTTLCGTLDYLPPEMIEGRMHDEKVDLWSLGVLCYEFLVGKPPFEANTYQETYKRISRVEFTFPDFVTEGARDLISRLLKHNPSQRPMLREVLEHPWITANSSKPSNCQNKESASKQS
Summary of the method: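 Panel of 327 recombinant human kinases, each assayed in vitro by radiometric activity assay in duplicate at a single inhibitor concentration per compound, chosen with reference to its ULK1 inhibition. Activity remaining was expressed as percent of vehicle control, and percent inhibition was calculated as 100 minus percent activity remaining.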

[8] = molecular target: T3, Serine/threonine-protein kinase Chk1 (Homo sapiens) (UniProt O14757); assay: Inhibition of human recombinant CHK1 at 15 nM in presence of ATP by radiometric assay relative to control
T3 sequence (whole entry): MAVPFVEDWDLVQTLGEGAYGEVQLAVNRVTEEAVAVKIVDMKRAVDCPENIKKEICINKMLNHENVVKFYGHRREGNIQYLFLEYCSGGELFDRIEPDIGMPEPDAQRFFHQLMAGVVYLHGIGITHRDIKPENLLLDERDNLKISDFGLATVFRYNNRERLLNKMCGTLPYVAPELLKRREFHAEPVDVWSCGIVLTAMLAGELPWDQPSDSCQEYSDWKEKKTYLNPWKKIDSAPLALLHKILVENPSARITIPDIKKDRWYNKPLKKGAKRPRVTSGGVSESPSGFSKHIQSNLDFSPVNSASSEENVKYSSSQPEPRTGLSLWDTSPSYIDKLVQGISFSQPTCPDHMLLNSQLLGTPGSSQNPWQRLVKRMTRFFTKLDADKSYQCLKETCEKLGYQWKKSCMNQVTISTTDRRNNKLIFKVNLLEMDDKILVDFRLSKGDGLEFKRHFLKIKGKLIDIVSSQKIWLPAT

[9] = molecular target: T4, Interleukin-1 receptor-associated kinase 4 (Homo sapiens) (UniProt Q9NWZ3); assay: Inhibition of human recombinant IRAK4 at 40 nM related to control ULK1
T4 sequence (whole entry): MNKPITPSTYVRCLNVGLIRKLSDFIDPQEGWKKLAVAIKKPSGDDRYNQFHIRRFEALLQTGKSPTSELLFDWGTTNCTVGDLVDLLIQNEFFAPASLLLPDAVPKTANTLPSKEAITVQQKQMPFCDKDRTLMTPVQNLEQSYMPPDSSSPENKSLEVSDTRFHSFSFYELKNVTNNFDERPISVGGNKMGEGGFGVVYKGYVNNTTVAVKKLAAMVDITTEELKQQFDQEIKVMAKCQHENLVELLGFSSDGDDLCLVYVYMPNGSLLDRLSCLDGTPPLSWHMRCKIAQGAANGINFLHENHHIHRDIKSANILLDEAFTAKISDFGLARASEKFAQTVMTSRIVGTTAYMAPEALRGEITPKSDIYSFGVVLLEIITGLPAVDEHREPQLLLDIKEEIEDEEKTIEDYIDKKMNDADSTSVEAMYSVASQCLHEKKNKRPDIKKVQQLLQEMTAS

[10] = molecular target: LIM domain kinase 1 (Homo sapiens) (UniProt P53667); assay: Inhibition of human recombinant LIMK1 at 40 nM in presence of ATP by radiometric assay relative to control
LIM domain kinase 1 (Homo sapiens), sequence (P53667 whole entry, looked up, the tested form may be a part): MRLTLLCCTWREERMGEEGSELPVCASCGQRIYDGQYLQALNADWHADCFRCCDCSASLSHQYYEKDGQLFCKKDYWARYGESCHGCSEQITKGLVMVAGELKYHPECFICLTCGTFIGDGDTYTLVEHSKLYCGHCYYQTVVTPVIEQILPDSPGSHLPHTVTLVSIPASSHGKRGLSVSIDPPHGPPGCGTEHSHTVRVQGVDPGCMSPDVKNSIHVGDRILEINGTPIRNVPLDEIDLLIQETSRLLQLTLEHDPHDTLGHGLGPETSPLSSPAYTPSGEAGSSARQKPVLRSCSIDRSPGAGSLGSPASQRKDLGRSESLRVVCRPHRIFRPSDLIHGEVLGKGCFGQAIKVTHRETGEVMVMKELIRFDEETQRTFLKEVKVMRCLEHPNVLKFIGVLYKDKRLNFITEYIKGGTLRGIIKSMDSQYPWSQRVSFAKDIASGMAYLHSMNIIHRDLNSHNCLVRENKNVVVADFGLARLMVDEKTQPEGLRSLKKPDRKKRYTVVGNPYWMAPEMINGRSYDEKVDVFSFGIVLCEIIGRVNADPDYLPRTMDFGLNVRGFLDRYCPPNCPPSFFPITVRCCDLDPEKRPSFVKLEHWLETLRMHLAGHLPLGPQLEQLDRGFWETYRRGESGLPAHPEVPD

MAP kinase-activated protein kinase 3 (Homo sapiens), sequence (Q16644 whole entry, looked up): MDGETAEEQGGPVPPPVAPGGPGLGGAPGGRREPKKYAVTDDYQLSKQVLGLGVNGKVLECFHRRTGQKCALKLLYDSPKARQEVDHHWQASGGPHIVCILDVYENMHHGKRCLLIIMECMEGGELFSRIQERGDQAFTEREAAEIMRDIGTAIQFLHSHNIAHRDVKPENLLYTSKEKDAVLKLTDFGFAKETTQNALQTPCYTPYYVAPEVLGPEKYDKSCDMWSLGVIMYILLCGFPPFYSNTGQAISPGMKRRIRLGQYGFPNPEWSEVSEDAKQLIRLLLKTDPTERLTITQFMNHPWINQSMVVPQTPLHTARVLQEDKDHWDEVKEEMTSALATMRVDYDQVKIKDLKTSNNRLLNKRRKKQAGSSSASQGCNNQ

- fold change (FC) [1]: 0
- fold change (FC) [2]: 0.77
Structure (SMILES): CNC(=O)c1ccccc1Oc1nc(Nc2cc(OC)c(OC)c(OC)c2)ncc1Br

- fold change (FC) [3]: 0.85
- inhibition [4]: 0%
- fold change (FC) [5]: 0.13
- fold change (FC) [6]: 0.06
- inhibition [7]: 13%
- inhibition [8]: 0%
Structure (SMILES): CC(C)[C@H](NC(=O)c1cc(-c2cnn3cc(-c4ccc(OCCN5CCCCC5)cc4)cnc23)cs1)C(F)(F)F

- fold change (FC) [9]: 0
- inhibition [10]: 15%
Structure (SMILES): O=C(N[C@@H](C1CC1)C(F)(F)F)c1cc(-c2cnn3cc(-c4ccc(F)cc4)cnc23)cs1
